The list is not random: actives were taken first. Their share in the collection is about 3.7%.
KCNQ1 block = inhibitors of human KCNQ1 channel, primary screen, cell-based, thallium flux, high-throughput | 310,000 compounds, 1.3% hits | AID 2642, 2010 | Potassium voltage-gated channel subfamily KQT member 1 (Homo sapiens), P51787 | B-score at 10 µM | CHO-K1 KCNQ1, FluxOR thallium flux fluorescence; active compounds read high;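 active means compounds whose thallium flux B-score, printed positive for inhibition, exceeds three library SD while starting fluorescence stays within three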;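 further: channel opened by potassium depolarization with thallium stimulus after 20 min compound exposure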
Kir21 inh = inhibitors of mouse Kir2.1 inward-rectifier potassium channel. Inward rectifier potassium channel 2 (Mus musculus), P35561. HEK293-Kir2.1, FluxOR thallium flux fluorescence; active compounds read low. 310,000 compounds, 0.85% hits. AID 1672, 2009. B-score at 10 µM;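 active means fluorescence ratio B-score at or below minus 3 SD of library scores, with starting-brightness B-score within 2 SD, cut at about -4.2 in these data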;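 further: channel flux triggered by added potassium and thallium sulfate stimulus; B-score of peak minus minimum fluorescence over baseline after thallium stimulus; more negative B-score means stronger Kir2.1 block with less thallium influx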
KCNK9 inh = KCNK9 potassium channel inhibitors, primary screen, HEK293 cells, thallium flux; FluxOR thallium flux fluorescence; active compounds read low; B-score at 10 µM; 310,000 compounds, 1.2% hits; AID 488922, 2010;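 active means ratio B-score over 3 SD below the library mean, with starting fluorescence within 5 SD of its mean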;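 further: negative B-score means less thallium flux so channel inhibition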
Target sequence (Q9NPC2 whole entry, looked up): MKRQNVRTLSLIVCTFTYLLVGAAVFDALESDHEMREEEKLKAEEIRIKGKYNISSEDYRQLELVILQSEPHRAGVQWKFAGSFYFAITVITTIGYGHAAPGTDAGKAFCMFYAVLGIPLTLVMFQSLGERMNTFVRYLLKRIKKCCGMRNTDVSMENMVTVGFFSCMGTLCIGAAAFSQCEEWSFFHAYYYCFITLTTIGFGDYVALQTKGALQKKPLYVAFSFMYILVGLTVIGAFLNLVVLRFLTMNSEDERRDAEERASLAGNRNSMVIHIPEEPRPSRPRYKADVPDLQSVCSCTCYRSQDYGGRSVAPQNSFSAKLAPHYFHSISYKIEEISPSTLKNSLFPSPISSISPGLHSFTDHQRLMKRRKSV
KCNK3 inh = human KCNK3 channel inhibitors, primary screen, CHO cells, FluxOR thallium flux, B-score; 340,000 compounds, 0.84% hits; B-score at 10 µM; Potassium channel subfamily K member 3 (Homo sapiens), O14649; FluxOR fluorescence; active compounds read low; AID 602410, 2012;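 active means B-score under library mean minus 4 SD, starting fluorescence ratio at most library mean plus 5 SD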;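 further: more negative B-score means stronger inhibition of thallium flux through KCNK3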
hERG rescue = hERG rescue from dofetilide block, primary screen, cell-based, CHO-hERG, FluxOR thallium flux, dofetilide IC70 | dofetilide IC70 present | activation (rescue from dofetilide block), less the hit threshold, % at 10 µM | 310,000 compounds, 0.51% hits | AID 1511, 2009;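 active means activation above the mean of controls blocked by dofetilide plus 5 SD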;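 further: thallium influx through hERG after potassium depolarization seen as dye fluorescence rise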
KCNQ1 act = potentiators or activators of KCNQ1 channel, primary screen, cell-based, thallium flux, high-throughput; CHO-K1 KCNQ1, thallium flux FluxOR fluorescence; active compounds read high; B-score at 10 µM; 310,000 compounds, 0.35% hits; AID 2648, 2010;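 active means fluorescence ratio B-score, a plate-corrected score, at least three library SD, with initial intensity B-score within 5 SD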
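Assay system: CHO-K1 cells stably expressing KCNQ1. Medium: assay buffer for compound exposure, DMSO matched across wells. Timing: 37 °C overnight plating, 90-min dark dye load, 20-min compound pretreatment. Signal: kinetic FluxOR fluorescence, 10 s baseline plus 110 s post-stimulus.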
Hits are given with their value; i = inactive; nt = not tested or not shown.

SMILES	KCNQ1 block	Kir21 inh	KCNK9 inh	KCNK3 inh	hERG rescue	KCNQ1 act
COc1cc(OC)c(C(=O)NC23CC4CC(CC(C4)C2)C3)cc1OC	i	i	i	i	i	i
CCN(CC)CCn1c(SCC(=O)NCc2ccco2)nc2c(sc3ccccc32)c1=O	i	i	i	i	i	i
Cc1ccc(C(=O)Nc2ccccc2N2CCOCC2)cc1S(=O)(=O)N1CCOCC1	nt	nt	nt	i	nt	nt
COc1ccc(-c2[nH]ncc2CNC(C)c2cn(C)nc2C)c(F)c1 (stereo not drawn)	i	i	i	i	i	i
O=C(NN=C1c2ccccc2-c2ccccc21)c1cccc(Br)c1	i	i	i	i	46	18
Cc1ccc(-c2nc3ccccc3c(=O)o2)cc1	i	i	i	i	i	i
Cc1ccccc1N(C(=O)c1cccs1)c1nc2ccccc2s1	7	i	i	i	i	i
COC(=O)C1=CN(Cc2ccc(OC)cc2)C=C(C(=O)OC)C1c1cccs1	i	i	-6.7	i	i	i
Cn1c(=O)c2ncn(CC(=O)O)c2n(C)c1=O	i	i	i	i	i	i
Cc1ccccc1N(C(=O)c1snc(C(N)=O)c1N)C(C(=O)NC1CCCCC1)c1ccc(O)cc1 (stereo not drawn)	6	i	i	i	i	i
COc1ccc(OC)c2cc3ccccc3cc12	nt	nt	nt	-12.2	nt	nt
c1ccc2c(c1)[nH]c1c(N3CCSCC3)ncnc12	nt	nt	nt	-9.69	nt	nt
CCCN(Cc1ccccc1)C(=S)Nc1ccc(SC(F)F)cc1	6	i	i	i	i	i
CCCOc1ccc(NC(=O)CC2C(=O)N(Cc3ccccc3)C(=S)N2Cc2cccs2)cc1 (stereo not drawn)	6	i	i	i	i	i
CN(Cc1ccccc1)C(=O)COC(=O)C1CCN(S(=O)(=O)c2ccc3c(c2)OCCO3)CC1	i	i	i	i	i	i
CN(C)c1ccc(NC(=O)CN2C(=O)c3ccccc3C2=O)cc1	i	i	i	i	i	i
COc1ccccc1C(=O)Nc1ccc2[nH]ncc2c1	i	i	i	i	i	9
COc1ccc(OCc2cc(C(=O)NCC(C)Oc3cccnc3)no2)c(Cl)c1 (stereo not drawn)	i	i	i	i	i	i
Cn1c(=O)c2nc3ccccc3nc2n(C)c1=O	i	i	i	i	i	10
CCCOc1ccc(C(CC(=O)O)NC(=O)c2sc3ccccc3c2Cl)cc1 (stereo not drawn)	i	i	i	i	i	i
COc1ccc(OC)c(CCNC(=O)CSc2ccsc2[N+](=O)[O-])c1	i	i	i	i	i	i
O=[N+]([O-])c1cc([N+](=O)[O-])c2c(=Nc3ccccc3)n(-c3ccccc3)n(O)c2c1	6	i	i	-9.9	i	i
O=C1OCCC1Sc1nc2ccccc2c(=O)n1Cc1ccc(F)cc1 (stereo not drawn)	i	i	i	i	9.9	11
O=C(N/N=C/c1cn(-c2ccccc2)nc1-c1cc2ccccc2o1)c1cccnc1	6	i	i	i	i	i
CCOC(=O)C1CCCN(C(=O)c2ccc(Cn3c(=S)[nH]c4cc(C(=O)OC)ccc4c3=O)cc2)C1 (stereo not drawn)	i	i	i	i	6.6	i
SMILES	KCNQ1 block	Kir21 inh	KCNK9 inh	KCNK3 inh	hERG rescue	KCNQ1 act
Cc1cc(C)c2c(=O)n(CC(=O)NCCCN3CCN(c4ccccc4F)CC3)sc2n1	i	-5.5	i	nt	i	i
CCCCCCCCCCCCCCCC[n+]1cccc2ccccc21	nt	nt	nt	i	nt	nt
COc1cc(NC(=O)CSCc2cnn(-c3ccccc3)c2-n2cccc2)cc(OC)c1	i	i	i	i	i	i
COc1ccc(/C=N/NC(=O)c2cc(C(C)(C)C)[nH]n2)cc1COc1ccc(F)cc1F	6	i	i	i	i	i
COc1cc(C(=S)N2CCN(c3cccc(Cl)c3)CC2)ccc1O	i	i	i	i	5.8	i
COc1ccc(C(C)=O)cc1CSc1nnc(Nc2ccccc2C)s1	i	-4.3	i	i	i	i
CCC(=O)NC(=S)Nc1cccc(-c2nc3ncccc3o2)c1	i	i	i	i	i	i
COc1ccc(Br)c(C(=O)N2CCN(S(=O)(=O)c3cccs3)CC2)c1	i	i	i	i	i	i
NC(N)=N/N=C/c1ccc(OCc2ccccc2)cc1	i	-11.5	i	i	i	i
CCCn1c(=O)c(C(=O)NCCc2ccc(Cl)cc2)c(O)c2ccccc21	7	i	i	i	i	i
O=C(CCc1ccccc1Cl)Nc1ccc(S(=O)(=O)N2CCOCC2)cc1	i	i	i	i	7.0	i
O=C(Oc1ccc(=O)n(-c2ccccc2)n1)c1ccc(Cl)cc1	i	-4.34	i	i	i	i
CC1CCCCC1NC(=O)Cn1nc(-c2ccccc2)ccc1=O (stereo not drawn)	i	i	i	i	4.9	i
COc1ccc(-c2csc(NC(=S)NC(=O)c3cccs3)n2)cc1OC	i	i	-7.9	i	i	11
O=c1c2cc(Cl)ccc2nc(-c2ccccc2)n1O	i	i	i	i	11.3	8
CC[C@]12c3[nH]c4ccc(OC)cc4c3CCN1C(=O)C(CC(=O)NCCc1ccccn1)C[C@@H]2C(=O)N1CCN(C(=O)C2CC2)CC1 (stereo partly drawn)	nt	nt	nt	i	nt	nt
O=C1NC(=O)C2(CCCC2C(=O)O)N1 (stereo not drawn)	nt	nt	nt	i	nt	nt
COc1ccc(CNCCC(c2ccc(OC(C)C)cc2)C(C)C)cc1OC (stereo not drawn)	i	i	i	i	i	i
CNS(=O)(=O)c1cccc(C(=O)NCC(C)(C)N2CCCCC2)c1	i	i	i	i	i	i
CCN(CC)C(=O)CSc1nc(C)cc(C)c1C#N	i	i	i	i	i	i
Fc1cccc(-c2cc3nc(-c4ccccc4)cc(N4CCC5(CC4)OCCO5)n3n2)c1	i	i	i	i	i	i
NC(=O)C1CCN(C(=O)CCSCc2ccc(Cl)c(Cl)c2)CC1	i	i	i	i	i	i
CCCCn1c(N)c(N(CC(C)C)C(=O)C2=COCCO2)c(=O)[nH]c1=O	nt	nt	nt	i	nt	nt
CCOC(=O)C1CCN(S(=O)(=O)c2cccc3nonc23)CC1	i	i	i	i	14	i
CCOc1ccc2nc(SCC(=O)N3CCCc4ccccc43)sc2c1	i	i	i	i	i	i
CCC(=O)C1CCCN(C(=O)c2ccc(OC)c(OC3CCN(C(C)=O)CC3)c2)C1 (stereo not drawn)	i	i	i	i	i	i
CC(/C=N/n1c(C2CCCCC2)n[nH]c1=S)=C\c1ccccc1	i	i	i	i	i	21
COc1ccc2nc(/N=C/c3c(C)[nH]n(-c4ccc(C)cc4C)c3=O)sc2c1	i	i	i	i	56.3	28
CCn1cc(/C=C(\NC(=O)c2ccccc2OC)C(=O)NCCCN2CCOCC2)c2ccccc21	i	i	i	i	i	i
CCn1c(=O)c(C(=O)NNS(=O)(=O)c2ccc(Br)cc2)c(O)c2ccccc21	6	i	i	i	i	i

Source: PubChem
